# Source: PubChem (several laboratories)
# Compounds with a hit are over-represented: about 4.9% of the library has one in this group of screens.
# NF-kB neuron act – NF-kB expression increase, human neuronal cells | NF-kB reporter expression; hits give high values | fold change at 12.5 µM | 1.6% of 190,000 active; in the data active = fold change above about 3.3
# STAT3 inh – reduces IL-6 driven STAT3 reporter signal | U3A cells, IL-6 STAT3-luciferase reporter, luminescence; host cell line lacks STAT1 | inhibition, % at 5.5 µM | 0.89% of 190,000 active | AID 862;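 active = inhibition above the mean inhibition across all screened compounds plus 3 SD, cut at about 44% in these data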;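 also: 0% = DMSO only wells and 100% = 100 µM nifuroxazide control wells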
# STAT1 blocker – STAT1 signaling inhibition; inhibition, % at 5.5 µM; 0.35% of 200,000 active; NIH 3T3 STAT1-luciferase reporter, IFN-gamma, luminescence;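 active = inhibition above a set limit, the mean inhibition across all tested compounds plus 3 SD, cut at about 34% in these data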;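 also: 0% = IFN-gamma with DMSO and 100% = IFN-gamma with 300 µM nifuroxazide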
# APP 5'UTR act – APP 5'UTR luciferase reporter activation; SH-SY5Y APP 5'UTR luciferase reporter, luminescence; zero percent = DMSO vehicle wells; activation, % at 2 µM; 1% of 190,000 active;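 active = activation above a set limit, based on mean plus 3 SD of controls, cut at about 140% in these data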
# STAT3 activator – STAT3 signaling activation; U3A cells, IL-6 STAT3-luciferase reporter, luminescence; 100% = signal with IL-6 EC80 alone; activation (% of control), % at 5.6 µM; 0.91% of 190,000 active;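 active = activation above the screen-wide mean of compound activation plus 3 SD, cut at about 130% in these data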;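 also: 0% = background luminescence of wells with medium and substrate only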
#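 System – human U3A cells carrying STAT3-luciferase construct · Probe or stimulus – Interleukin-6, 33 ng/mL · Schedule – compound 1 h, then IL-6 6 h at 37 °C · Signal – luminescence from STAT3-driven luciferase reporter · Evaluation – percent of IL-6-only median luminescence · Benchmarks – IL-6-only high control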
# STAT1 activator – increases IFN-gamma driven STAT1 reporter signal; activation (% of control), % at 5.5 µM; 2.6% of 200,000 active; AID 932; NIH 3T3 STAT1-luciferase reporter, luminescence; 100% = IFN-gamma alone, no compound;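 active = activation above the screen-wide mean activation plus 3 SD, cut at about 130% in these data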;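 also: raw ratio to IFN-gamma control signal so 100% means no change and 0% no light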
# Active calls of the source: *; . = not tested or not shown.
SMILES,NF-kB neuron act,STAT3 inh,STAT1 blocker,APP 5'UTR act,STAT3 activator,STAT1 activator
CCOC(=O)c1c(C)nc(C)c(C(=O)OCC)c1-c1ccc(O)c(OC)c1,3.77*,7.0,-1.1,18.6,104.2,100.2
Cc1occc1C(=O)N/N=C/C(Br)=C/c1ccccc1,6.44*,24.0,-53.9,154.8*,81.0,148.4*
O=C(Nc1ccccc1NC(=O)NC1CCCCC1)NC1CCCCC1,1.72,6.8,1.6,7.2,97.8,98.5
CCc1cc(CNC(=O)CC2C(=O)NCCN2Cc2cccc(OC)c2)on1 (configuration not stated),1.15,5.3,-1.7,-1.2,99.2,100.1
CC(C)NC(=S)N/N=C/c1cc(Br)ccc1O,0.82,6.6,-1.6,9.8,92.5,101.4
O=c1[nH]cc(NCCNc2ncc(C(F)(F)F)cc2Cl)c(=O)[nH]1,1.12,4.2,-5.3,-4.6,107.4,104.2
CSc1cccc(NC(=S)N2CCCN(Cc3ccc(F)cc3)C2)c1,0.91,2.1,3.7,7.1,109.5,95.9
O=C(NC(=S)Nc1ccc2ncccc2c1)c1ccccc1,1.08,5.2,-34.3,60.4,97.7,131.2*
Cc1ccc(Cc2cnc(NC(=O)c3ccco3)s2)cc1,7.41*,32.3,-17.9,128.0,76.0,116.6
c1ccc(-c2ncc(CSc3nncn3-c3ccccc3)s2)cc1,1.15,11.9,2.5,1.1,92.8,97.7
O=C(Nc1ccc2nc3n(c(=O)c2c1)CCCCC3)c1ccccn1,3,-6.2,-47.1,134.4,105.2,145.2*
NC(=O)CCn1c2ccccc2c2ccccc21,1.83,-0.7,0.5,6.6,107.2,98.7
COc1ccc(N/N=C(/C#N)S(=O)(=O)C(C)(C)C)cc1,1.19,3.5,3.0,-37.2,100.4,96.8
Cc1cc(NC(=O)COC(=O)c2cccc(OCc3ccccc3)c2)no1,1.19,-9.7,-6.0,-5.8,110.7,105.4
O=C(Nc1c(F)cccc1F)c1cnc(N2CCN(c3ccccn3)CC2)c2ccccc12,0.31,7.8,-6.6,-8.0,98.3,106.1
COC1=C(c2ccccc2)C(=O)c2ccccc2C1=O,1.18,-1.1,0.3,-12.2,101.0,99.7
CCOP(=O)(OCC)C(NC(=O)c1cccs1)C(F)(F)F (configuration not stated),1.21,1.5,8.8,-4.0,99.8,90.5
Cc1ccc(-c2nc3ccccc3c(C(=O)NCc3cccs3)c2C)cc1,0.61,-54.5,14.4,-9.3,143.1*,86.7
CCn1c(CSCc2ccc(Cl)cc2)nnc1SCC(=O)Nc1cccc(C(=O)O)c1,1.27,16.5,3.5,-2.1,90.1,94.9
CCN(CC)Cc1ccccc1Sc1ccccc1,1.05,4.5,1.9,-17.4,98.4,98.3
COc1cc2c(cc1NC(=O)c1cccc(S(=O)(=O)N(C)C)c1)oc1ccccc12,1.45,5.6,-37.6,19.9,96.4,134.4*
COc1ccc2sc3ccccc3c(=O)c2c1,2.36,4.1,-35.3,41.9,100.6,131.6*
Cc1ccc(Cn2nnnc2CN2CCC(NC(=O)C(C)(C)C)CC2)cc1,1,1.5,0.0,10.1,100.7,98.3
CCOC(=O)c1[nH]c2ccccc2c1NC(=O)CN(C)C,1.05,-2.6,5.6,13.0,106.3,94.8
Nc1nc(-c2ccc(-c3ccccc3)cc2)cs1,7.86*,23.2,-42.6,178.8*,81.8,140.8*
SMILES,NF-kB neuron act,STAT3 inh,STAT1 blocker,APP 5'UTR act,STAT3 activator,STAT1 activator
COc1ccc(NC(=O)c2ccccc2)c([N+](=O)[O-])c1,1.17,6.7,-38.6,48.8,98.3,131.6*
O=C(CCCN1C(=O)c2cccc3cccc(c23)C1=O)Nc1ccon1,0.96,21.1,-6.7,-4.4,85.3,104.7
CCC(C)C(=O)Nn1c(C2CC2)nc2cc(OC)c(OC)cc2c1=O (configuration not stated),0.98,-4.2,-2.0,7.9,105.5,101.2
Cc1nc2sc(-c3ccccc3)nn2c(=O)c1Br,4.55*,17.4,-51.2,112.1,91.4,146.7*
O=C(Nc1ncccc1Cl)c1ccc2c(c1)OCCO2,2.85,19.2,-37.9,54.8,87.6,137.8*
O=C(CSc1ccccc1)N1CCc2ccccc21,3.05,-2.0,-35.0,77.6,106.8,131.9*
N#CC1=C(N)Oc2cc(O)ccc2C1c1cccnc1 (configuration not stated),1.12,10.3,0.1,11.5,92.4,98.5
CCc1nc2sc3c(c2c(=O)o1)CCCC3,0.93,-5.1,10.3,6.3,105.2,88.2
CSc1nc2ccc(NC(=O)c3ccc(F)c(F)c3)cc2s1,2.39,9.3,-44.9,48.7,93.3,140.0*
CCOc1ccccc1CNCc1ccc(F)cc1,1.27,6.2,-4.8,-5.5,98.8,101.3
CCn1nc(C)c(/C=N/NC(=O)c2ccoc2C)c1C,1.16,8.1,-43.3,110.1,96.3,139.6*
CCOc1ccc(NC(=O)CNC(=O)COc2ccccc2)cc1,0.99,8.0,4.5,15.0,92.6,95.9
CCOc1ccc(OCCSc2nc3ccccc3[nH]2)cc1,1.1,17.4,9.7,3.2,88.4,89.7
CC(=O)c1ccc(NC(=O)CSc2nnc(Cn3cnc4ccccc43)o2)cc1,1.18,7.3,9.9,-11.8,101.0,90.8
CCc1ccc(C(=O)Nc2cc(C)ccc2F)s1,1.9,-8.2,-33.6,40.1,106.3,131.6*
OCCC1CN(Cc2cccc3nonc23)CCN1C1CCCCC1 (configuration not stated),1.23,3.0,-7.9,-3.5,108.2,106.3
COC(=O)c1ccc(N2CCN(S(=O)(=O)c3ccc4ccccc4c3)CC2)c([N+](=O)[O-])c1,0.86,19.0,13.8,.,89.0,87.6
CCCOc1ccc(CN(CCO)CCO)cc1[N+](=O)[O-],0.95,-38.3,-13.0,-18.6,133.0*,111.5
O=C1C2C3CCC(C3)C2C(=O)N1c1ccc(OS(=O)(=O)c2ccccc2)cc1 (configuration not stated),1.7,-0.4,-44.1,105.6,104.4,137.1*
COc1ccc(N(Cc2cc(=O)[nH]c3ccccc23)C(=O)c2ccco2)cc1,1.18,-20.2,14.3,11.7,117.9,87.1
O=C(Nc1ccc2c(c1)OCCO2)c1cccnc1,1.51,13.8,-29.5,27.0,92.1,129.3*
c1ccc(-c2noc(C34CC5CC(CC(C5)C3)C4)n2)nc1,2.34,-19.6,-34.6,61.8,118.7,131.9*
O=C(/C=C/c1ccccc1)Nc1ccc2c(c1)C(=O)NC2=O,1.49,11.1,-31.1,8.2,98.2,128.9*
CC(C)Oc1ccccc1C1CC(=O)Nc2cc3c(cc21)OCCO3 (configuration not stated),3.88*,-12.2,11.1,-94.8,110.3,89.8
CCOC(=O)C1(Cc2cccc(OC)c2)CCCN(C(=O)c2cc(C)[nH]n2)C1 (configuration not stated),2.55,-10.6,-45.1,34.4,111.9,140.5*
